# Screening results (PubChem)
# Jurkat NFkB inh = inhibitors of the PMA/ionomycin-induced NF-kB reporter in Jurkat cells | inhibition, % at 4 µM | PMA/ionomycin-induced NF-kB luciferase reporter, luminescence | AID 435003 | 0.53% of 330,000 active; in the data active means inhibition above about 50%
# aSyn UTR inh = 5' untranslated region of α-synuclein, MLPCN primary screen; alpha-synuclein 5'UTR reporter, inhibitor activity; 0.82% of 300,000 active; inhibition, % (tested at 7.5 µM); in the data active means inhibition above about 60%; inconclusive means no clear call, values can overlap the other calls;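 further: H4 neuroglioblastoma cells stably carrying SNCA 5'UTR luciferase fusion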
# VIM-2 inhibitor = blocks Pseudomonas aeruginosa VIM-2 metallo-beta-lactamase; purified VIM-2, nitrocefin hydrolysis, epi-absorbance fluorescence; inhibition, % at 5.6 µM; 0.89% of 290,000 active; AID 1527;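 active means inhibition above the mean of all tested compounds plus 3 SD, cutoff set per screening run, cut at about 7.5% in these data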;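 further: red hydrolysis product quenches plate fluorescence so inhibitors raise well fluorescence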
# IMP-1 inh = inhibitors of Pseudomonas aeruginosa IMP-1 metallo-beta-lactamase; 0.45% of 290,000 active; purified IMP-1, nitrocefin hydrolysis, epi-absorbance fluorescence; inhibition, % at 5.6 µM; AID 1556;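 active means inhibition above the mean plus 3 SD of all compounds in the same screening run, cut at about 4.5% in these data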
#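 Test system: recombinant IMP-1 enzyme, purified / Medium: HEPES buffer pH 7.1 with ZnSO4 and Brij 35 / Doses: single dose, 5.6 µM / Times: 25 °C, 15 min preincubation, 25 min reaction / Detection: Epi-absorbance via hydrolysed-nitrocefin quenching of white-plate fluorescence, 480/530 nm, EDTA stop / Evaluation: percent inhibition from optical density relative to buffer-blank wells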
# Mdm2-MdmX inh = disrupts the human Mdm2-MdmX interaction | O15151+Q00987 | SaOS-2 split-luciferase Mdm2/MdmX complementation, luminescence | inhibition, % at 8 µM | 3% of 330,000 active | AID 485346;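 active means inhibition of at least 50% at 8 µM in the primary screen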
# 697 NFkB inh = lowers PMA/ionomycin-induced NF-kB signal in 697 B cells. 0.33% of 330,000 active. inhibition, % at 4 µM. 697 B-cell NF-kB luciferase reporter, 16 h. AID 435022; in the data active means inhibition above about 35%
# Mdm2 MdmX conf = confirmation of human Mdm2/MdmX interaction inhibitors | shares compounds with Mdm2-MdmX inh | Mdm2-MdmX binding, luminescent assay | inhibition, % at 8 µM | 55% of 10,000 active | AID 489028; in the data active means inhibition above about 40%
# Full FLuc ctr = inhibits full-length luciferase, flagging false Mdm2/MdmX hits. shares compounds with Mdm2-MdmX inh. SaOS-2 full-length luciferase counterscreen, luminescence. inhibition, % at 8 µM. 77% of 6,200 active;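 active means mean inhibition at 8 µM reaching about 37%, which flags the compound as non-specific, limit read from the data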;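 further: p53-null SaOS-2 cells with luciferase driven by a doxycycline-inducible promoter; compound on cells about two nights before reading with doxycycline added after day one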
# Hits are given with their value; - = inactive; ? = inconclusive; . = no result given. Only some compounds are listed: those with a hit (about 4.7% of all), similar ones and a draw of the others.
SMILES,Jurkat NFkB inh,aSyn UTR inh,VIM-2 inhibitor,IMP-1 inh,Mdm2-MdmX inh,697 NFkB inh,Mdm2 MdmX conf,Full FLuc ctr
CCCCSc1nnc2n(CCc3ccccc3)c(=O)c3c4c(sc3n12)COC(C)(C)C4,-,-,-,-,55,-,-,.
CCC(=O)N(Cc1cc(=O)[nH]c2ccccc12)c1ccc(C)cc1C,-,-,-,-,-,-,.,.
COc1cc(OC)c(OC)cc1/C=C/C(=O)c1ccc(NS(=O)(=O)c2ccc(C)cc2)cc1,-,-,-,-,59,-,-,.
CC1(C)CCCC(C)(C)N1CC(O)COCCOc1ccc(Br)cc1 (configuration not stated),-,-,-,-,-,-,.,.
Cc1cc(N2CCN(C)CC2)nc2ccc(NC(=S)N3CCN(c4ccc(F)cc4)CC3)cc12,-,-,-,-,94.2,-,-,.
COCCN(C(=O)CCN1C(=O)C2CC=CCC2C1=O)c1c(N)n(CC(C)C)c(=O)[nH]c1=O (configuration not stated),-,.,.,.,-,-,.,.
COc1ccc(-c2csc(NC(=O)CSc3nc4ccccc4c(=O)[nH]3)n2)cc1,-,-,-,-,51,-,-,.
Cc1cc(=O)oc2cc(OCC(=O)N3CCC(O)CC3)c(Cl)cc12,-,-,-,-,-,-,.,.
O=C(CCl)Nc1cccc(Oc2ccccc2)c1,-,-,-,-,94,-,-,.
Cc1ccc(CSc2nccc(-c3c(C)nc4ccccn34)n2)cc1,-,-,-,-,66,-,46,53
CC1CCCCN1C(=O)CSc1nc(C2CC2)nc2c1cnn2-c1ccccc1 (configuration not stated),-,-,-,-,54,-,-,.
Cc1ccc2c(c1)C=CC(C)N2C(=O)c1ccccc1 (configuration not stated),-,-,-,-,-,-,.,.
CCC(=O)c1ccc(O)c(OC)c1,-,-,-,-,-,-,.,.
CCCOc1c(OC)cccc1C1CC(=O)Nc2cc3c(cc21)OCCO3 (configuration not stated),-,-,-,-,52,-,55,68
CC(Sc1ccccc1)C(=O)N1CCN(S(=O)(=O)c2ccccc2C(F)(F)F)CC1 (configuration not stated),-,-,-,-,-,-,.,.
CCOc1cc(/C=N/NC(=O)c2cc(-c3cccc(OC)c3)nc3ccccc23)ccc1O,-,-,.,.,-,-,.,.
Cc1noc(C)c1S(=O)(=O)N(CC(=O)NC1CCCC1)c1ccc(C(C)C)cc1,-,-,-,-,-,-,.,.
COc1ccc(-c2cc3c(=O)n(CC(=O)NCCCN4CCC(Cc5ccccc5)CC4)ncn3n2)cc1,-,96,-,-,87,-,-,68
CC1=C(c2ccccc2)SC2=NCCN21,-,-,-,-,-,-,.,.
COc1ccc(S(=O)(=O)N2CCN(C(=O)c3ccc(=O)[nH]n3)CC2)cc1OC,-,.,.,.,-,-,.,.
O=C(Cc1csc(Nc2nc(=S)[nH]c3ccccc23)n1)NCc1ccc(Cl)cc1,-,-,-,-,73.6,-,-,.
Cc1cc(C(=O)NCCN2CCN(c3cccc(Cl)c3)CC2)n(-c2ccccc2)n1,-,.,-,-,53,-,59,62
CN(Cc1ccccc1)C1CCN(Cc2ccccc2[N+](=O)[O-])CC1,.,-,-,-,.,.,.,.
Cc1ccc(CN2CCN(/N=C\C(Br)=C\c3ccccc3)CC2)cc1,-,-,-,-,-,-,.,.
CCCn1nc(C(=O)Nc2nc(-c3ccccn3)cs2)c2ccccc2c1=O,-,.,.,.,62,-,50,53
SMILES,Jurkat NFkB inh,aSyn UTR inh,VIM-2 inhibitor,IMP-1 inh,Mdm2-MdmX inh,697 NFkB inh,Mdm2 MdmX conf,Full FLuc ctr
Cc1cc(C)cc(N(CCC(=O)Nc2nnc(C3CC3)s2)S(=O)(=O)c2ccc(Cl)cc2)c1,-,-,-,-,51,-,60,76
CCCN1CCN(CCCNC(=O)c2cc3c(s2)-c2c(C)cccc2OC3)CC1,-,-,-,-,62,-,-,.
COc1ccc(CNC(=O)COC(=O)c2ccc(S(=O)(=O)N3CCCCC3)cc2)cc1,-,.,.,.,-,-,.,.
Cc1cc2oc(C(=O)Nc3ccc(S(N)(=O)=O)cc3)c(C)c2cc1Cl,-,-,-,-,55.0,-,47.8,58.2
CCc1cc(C(=O)Nc2nc(-c3ccccn3)cs2)sc1C,-,.,.,.,52,-,56,51
CCN(CC)c1ccc(/C=C(/C#N)c2nc3ccc(C)cc3[nH]2)c(OC(C)C)c1,-,-,-,-,52.2,-,43.9,78.7
CCc1cc2cc3c(cc2nc1SCC(=O)Nc1cc(C)on1)OCO3,-,-,-,-,81,-,-,.
O=C(COc1ccccc1)Nc1nc(-c2cccnc2)cs1,-,.,.,.,-,-,.,.
CCSc1ccc(C(=O)Nc2ccc(Br)cn2)cc1[N+](=O)[O-],-,-,-,-,-,-,.,.
CN1CCN(C2=Cc3cc(Cl)ccc3Sc3cc(F)ccc32)CC1,-,-,-,-,51.4,-,-,.
Cc1cc(Cl)ccc1OCC(=O)Nc1nc(-c2cccnc2)cs1,-,-,-,-,-,-,.,.
CN1CCN(C(=O)CCCN2C(=O)/C(=C/c3cccc(Br)c3)SC2=S)CC1,-,-,11.5,-,63.4,-,-,-
COc1ccc(C2CC(c3cccs3)=NN2C(=O)CCl)cc1OC (configuration not stated),-,-,-,-,99,-,100,49
COc1cccc(C=Nc2cccc3c(=O)[nH][nH]c(=O)c23)c1O,-,-,-,-,-,-,.,.
CCOc1cc(/C=N/NC(=O)Cc2ccc(C(F)(F)F)cc2[N+](=O)[O-])c(Br)cc1OC,-,-,-,-,77.1,-,54.8,-
O=C(NNC1=C(C(=O)C(F)(F)F)CCC1)c1cccc(Cl)c1,-,-,-,-,61,-,-,65
O=C(O)CCc1nn2c3ccccc3n(CC(=O)O)c2nc1=O,-,-,-,-,-,-,.,.
CC1(NC(=O)Cc2csc(-c3cccc(Cl)c3)n2)CCS(=O)(=O)C1 (configuration not stated),-,.,.,.,-,-,.,.
Cn1nc(-c2ccc3c(c2)OCCO3)c2ccccc2c1=O,-,-,-,-,-,-,.,.
C[C@H](CO)N1C[C@H](C)[C@@H](CN(C)Cc2ccncc2)Oc2c(NC(=O)C3CC3)cccc2C1=O,-,.,.,.,-,-,.,.
